This is an account of results in ChEMBL document CHEMBL1255169, “Synthesis, structure-affinity relationships, and radiolabeling of selective high-affinity 5-HT4 receptor ligands as prospective imaging probes for positron emission tomography” (J Med Chem, 2010).

A word on the Ki: it is a measure of affinity in units of concentration, obtained from inhibition or displacement. As a reminder, the EC50 is the midpoint of the concentration-response curve. Lower therefore signals a more potent agent.

The target in assay [1] is T1, 5-hydroxytryptamine receptor 4 (Homo sapiens, UniProt Q13639). The experiment in a line: Displacement of [3H]GR113808 from human recombinant 5HT4 receptor expressed in HEK293 cells. Type of assay: cell-based. On the technique in general: Displacement assays read how much labelled ligand stays bound in the presence of the test substance.
T1 sequence (Q13639 whole entry): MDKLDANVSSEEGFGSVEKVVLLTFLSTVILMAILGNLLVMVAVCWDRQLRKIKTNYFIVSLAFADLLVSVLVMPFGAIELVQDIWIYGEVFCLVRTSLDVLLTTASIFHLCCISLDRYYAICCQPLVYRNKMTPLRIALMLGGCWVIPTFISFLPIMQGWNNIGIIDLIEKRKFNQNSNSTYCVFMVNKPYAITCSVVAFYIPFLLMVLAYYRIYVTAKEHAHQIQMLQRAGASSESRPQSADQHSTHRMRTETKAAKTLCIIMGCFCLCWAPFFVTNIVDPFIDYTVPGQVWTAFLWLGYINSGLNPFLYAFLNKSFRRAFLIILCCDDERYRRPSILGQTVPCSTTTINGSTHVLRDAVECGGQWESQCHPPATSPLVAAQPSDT
The target of assay [2] is 5-hydroxytryptamine receptor 4 (Cavia porcellus, UniProt O70528). The experiment in a line: Displacement of [3H]GR113808 from 5HT4 receptor in guinea pig striatal membranes. It is filed as cell membranes, Striatum, Membrane.
Chain of 5-hydroxytryptamine receptor 4 (Cavia porcellus, UniProt O70528) (O70528 whole entry): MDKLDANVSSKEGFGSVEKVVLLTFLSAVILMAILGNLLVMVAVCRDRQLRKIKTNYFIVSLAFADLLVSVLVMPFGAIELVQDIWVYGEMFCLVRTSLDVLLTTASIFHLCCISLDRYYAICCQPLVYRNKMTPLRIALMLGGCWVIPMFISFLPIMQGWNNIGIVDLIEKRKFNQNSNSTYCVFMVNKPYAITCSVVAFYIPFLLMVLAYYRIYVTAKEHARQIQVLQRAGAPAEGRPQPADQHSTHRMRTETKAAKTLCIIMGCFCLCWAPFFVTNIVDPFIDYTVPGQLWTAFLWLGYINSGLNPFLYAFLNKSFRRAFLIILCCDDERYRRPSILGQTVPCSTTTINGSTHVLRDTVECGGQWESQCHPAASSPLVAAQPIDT
In assay [3] the target is T1, 5-hydroxytryptamine receptor 4. The experiment in a line: Inverse agonist activity at 5HT4 receptor expressed in HEK293/L9 cells by cAMP assay. It is filed as functional, cell-based.
Assay [4] has the same target. Description: Agonist activity at 5HT4 receptor expressed in HEK293/L9 cells by cAMP assay. It is filed as functional, cell-based. On the technique in general: Cyclic AMP is a second messenger, typically raised through Gs and lowered through Gi signalling.
In assay [5] the target is 5-hydroxytryptamine receptor 1D (Homo sapiens, UniProt P28221). Description: Binding affinity to human 5-HT1D receptor.
Chain of 5-hydroxytryptamine receptor 1D (P28221 whole entry): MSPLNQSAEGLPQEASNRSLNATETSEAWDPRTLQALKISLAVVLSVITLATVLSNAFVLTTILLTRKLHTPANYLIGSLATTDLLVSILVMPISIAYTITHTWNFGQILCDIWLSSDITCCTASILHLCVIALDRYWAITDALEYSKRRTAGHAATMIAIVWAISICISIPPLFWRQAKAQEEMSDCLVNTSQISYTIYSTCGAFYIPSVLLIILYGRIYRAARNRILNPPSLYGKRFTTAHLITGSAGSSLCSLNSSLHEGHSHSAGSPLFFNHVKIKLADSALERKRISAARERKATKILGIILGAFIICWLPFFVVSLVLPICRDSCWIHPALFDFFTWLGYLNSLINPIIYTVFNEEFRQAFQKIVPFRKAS
Assay [6] deals with 5-hydroxytryptamine receptor 2B (Homo sapiens, UniProt P41595). Description: Binding affinity to human 5-HT2B receptor.
Chain of 5-hydroxytryptamine receptor 2B (P41595 whole entry): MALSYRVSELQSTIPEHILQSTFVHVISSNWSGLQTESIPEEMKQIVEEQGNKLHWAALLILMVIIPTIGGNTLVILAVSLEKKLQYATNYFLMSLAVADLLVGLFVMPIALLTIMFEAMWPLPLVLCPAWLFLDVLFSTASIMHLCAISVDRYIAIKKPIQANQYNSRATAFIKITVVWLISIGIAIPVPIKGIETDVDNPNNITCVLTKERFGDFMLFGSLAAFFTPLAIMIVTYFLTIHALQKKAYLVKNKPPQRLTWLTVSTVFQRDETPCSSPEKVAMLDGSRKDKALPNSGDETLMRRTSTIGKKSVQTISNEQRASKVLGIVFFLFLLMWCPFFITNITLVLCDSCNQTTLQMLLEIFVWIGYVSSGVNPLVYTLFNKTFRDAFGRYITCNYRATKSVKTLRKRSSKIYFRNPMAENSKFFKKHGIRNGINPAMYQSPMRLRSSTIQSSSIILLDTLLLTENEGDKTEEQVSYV
Assay [7] has as its target T2, 5-hydroxytryptamine receptor 2C (Homo sapiens, UniProt P28335).
T2 sequence (P28335 whole entry): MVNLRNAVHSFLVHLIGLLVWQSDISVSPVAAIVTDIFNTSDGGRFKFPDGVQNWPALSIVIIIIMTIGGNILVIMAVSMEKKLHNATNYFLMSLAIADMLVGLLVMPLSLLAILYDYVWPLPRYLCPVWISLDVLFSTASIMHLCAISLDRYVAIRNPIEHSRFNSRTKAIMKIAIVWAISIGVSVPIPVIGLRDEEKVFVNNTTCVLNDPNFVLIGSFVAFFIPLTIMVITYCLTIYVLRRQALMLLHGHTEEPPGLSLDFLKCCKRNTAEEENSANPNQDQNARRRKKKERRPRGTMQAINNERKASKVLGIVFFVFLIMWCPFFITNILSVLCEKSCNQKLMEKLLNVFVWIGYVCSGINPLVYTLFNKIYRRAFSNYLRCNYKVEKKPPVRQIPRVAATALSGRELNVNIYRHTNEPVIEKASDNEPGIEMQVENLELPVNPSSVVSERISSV
Description: Binding affinity to human 5-HT2C receptor.

The target of assay [8] is T3, Alpha-1A adrenergic receptor (Homo sapiens, UniProt P35348).
T3 sequence (P35348 whole entry): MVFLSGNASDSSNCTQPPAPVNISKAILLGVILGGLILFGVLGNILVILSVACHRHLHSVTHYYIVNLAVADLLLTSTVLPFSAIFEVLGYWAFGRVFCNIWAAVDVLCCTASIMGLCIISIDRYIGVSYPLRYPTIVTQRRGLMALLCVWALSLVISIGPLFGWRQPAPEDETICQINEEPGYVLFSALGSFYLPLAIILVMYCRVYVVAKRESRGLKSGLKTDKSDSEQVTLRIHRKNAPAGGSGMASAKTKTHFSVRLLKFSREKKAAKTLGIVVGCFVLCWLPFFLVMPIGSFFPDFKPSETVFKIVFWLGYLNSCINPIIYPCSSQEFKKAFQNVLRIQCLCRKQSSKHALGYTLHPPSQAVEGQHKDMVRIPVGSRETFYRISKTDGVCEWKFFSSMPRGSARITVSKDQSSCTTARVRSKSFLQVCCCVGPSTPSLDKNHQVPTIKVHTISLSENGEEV
The experiment in a line: Binding affinity to human adrenergic alpha1A receptor.

Assay [9] addresses T4, Alpha-1B adrenergic receptor (Homo sapiens, UniProt P35368).
T4 sequence (P35368 whole entry): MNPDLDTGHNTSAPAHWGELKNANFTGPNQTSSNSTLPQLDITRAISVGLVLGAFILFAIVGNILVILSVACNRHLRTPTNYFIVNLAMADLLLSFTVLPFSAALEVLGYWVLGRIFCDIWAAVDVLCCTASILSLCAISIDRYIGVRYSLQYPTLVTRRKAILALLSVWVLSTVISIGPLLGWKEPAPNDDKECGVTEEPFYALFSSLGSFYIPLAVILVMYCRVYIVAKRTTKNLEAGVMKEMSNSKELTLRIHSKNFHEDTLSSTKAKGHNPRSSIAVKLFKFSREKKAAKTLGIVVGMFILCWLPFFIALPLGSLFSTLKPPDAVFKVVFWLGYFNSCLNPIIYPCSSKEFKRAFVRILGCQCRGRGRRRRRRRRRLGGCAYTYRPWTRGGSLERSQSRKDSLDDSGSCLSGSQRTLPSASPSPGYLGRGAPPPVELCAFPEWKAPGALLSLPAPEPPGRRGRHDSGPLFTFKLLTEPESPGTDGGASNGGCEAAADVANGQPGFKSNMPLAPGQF
The experiment in a line: Binding affinity to human adrenergic Alpha-1B receptor.

Assay [10] has as its target T5, Alpha-2B adrenergic receptor (Homo sapiens, UniProt P18089).
T5 sequence (P18089 whole entry): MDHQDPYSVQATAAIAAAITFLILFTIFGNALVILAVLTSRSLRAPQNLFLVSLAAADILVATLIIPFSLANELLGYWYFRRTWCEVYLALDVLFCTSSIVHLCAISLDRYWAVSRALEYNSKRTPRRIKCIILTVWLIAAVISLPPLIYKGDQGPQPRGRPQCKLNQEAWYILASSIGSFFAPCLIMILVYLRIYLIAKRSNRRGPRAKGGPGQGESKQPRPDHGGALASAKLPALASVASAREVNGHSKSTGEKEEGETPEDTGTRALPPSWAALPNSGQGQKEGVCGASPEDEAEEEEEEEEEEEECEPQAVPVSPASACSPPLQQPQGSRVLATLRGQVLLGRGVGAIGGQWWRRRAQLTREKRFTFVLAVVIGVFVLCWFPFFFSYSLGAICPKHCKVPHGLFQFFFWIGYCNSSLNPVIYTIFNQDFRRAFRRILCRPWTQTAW
Description: Binding affinity to human adrenergic alpha2B receptor. The procedure, abridged: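 Radioligand binding run by the NIMH Psychoactive Drug Screening Program as part of a broad receptor and binding-site panel, which included α1A, α1B, α1D and α2A–C subtypes. Affinity is expressed as Ki.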

Assay [11] deals with T6, Alpha-2C adrenergic receptor (Homo sapiens, UniProt P18825).
T6 sequence (P18825 whole entry): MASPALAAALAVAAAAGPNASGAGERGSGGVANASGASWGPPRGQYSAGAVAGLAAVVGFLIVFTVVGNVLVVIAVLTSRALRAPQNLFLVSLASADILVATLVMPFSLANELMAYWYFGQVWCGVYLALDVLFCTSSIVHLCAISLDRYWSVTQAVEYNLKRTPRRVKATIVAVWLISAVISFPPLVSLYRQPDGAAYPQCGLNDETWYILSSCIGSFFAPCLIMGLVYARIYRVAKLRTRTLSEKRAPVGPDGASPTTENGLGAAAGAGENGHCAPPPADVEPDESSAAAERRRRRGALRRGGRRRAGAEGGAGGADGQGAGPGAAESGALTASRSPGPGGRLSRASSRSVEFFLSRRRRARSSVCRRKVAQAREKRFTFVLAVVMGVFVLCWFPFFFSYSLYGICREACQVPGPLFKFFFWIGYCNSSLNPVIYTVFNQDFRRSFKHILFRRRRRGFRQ
The experiment in a line: Binding affinity to human adrenergic Alpha-2C receptor.

Assay [12] concerns the target Sigma non-opioid intracellular receptor 1 (Rattus norvegicus, UniProt Q9R0C9). Description: Binding affinity to rat sigma 1 receptor.
Assay [13] can be described thus: Binding affinity to rat sigma 2 receptor.
The next assay has as its target D(2) dopamine receptor (Rattus norvegicus, UniProt P61169). Description: Binding affinity to rat dopamine D2 receptor.
In another assay the target is D(3) dopamine receptor (Rattus norvegicus, UniProt P19020). Description: Binding affinity to rat dopamine D3 receptor.
Chain of D(3) dopamine receptor (P19020 whole entry): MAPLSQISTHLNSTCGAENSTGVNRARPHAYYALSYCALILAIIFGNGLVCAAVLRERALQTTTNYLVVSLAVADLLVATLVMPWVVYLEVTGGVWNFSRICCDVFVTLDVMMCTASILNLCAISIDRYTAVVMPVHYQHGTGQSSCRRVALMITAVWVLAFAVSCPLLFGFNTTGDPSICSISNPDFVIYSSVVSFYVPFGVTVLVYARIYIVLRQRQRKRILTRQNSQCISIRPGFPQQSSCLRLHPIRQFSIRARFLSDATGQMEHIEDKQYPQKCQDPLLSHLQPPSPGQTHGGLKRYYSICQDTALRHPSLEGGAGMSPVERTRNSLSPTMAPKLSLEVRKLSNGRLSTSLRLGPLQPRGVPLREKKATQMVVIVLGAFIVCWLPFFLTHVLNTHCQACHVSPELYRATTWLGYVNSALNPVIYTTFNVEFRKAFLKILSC
The next assay has as its target T7, D(4) dopamine receptor (Rattus norvegicus, UniProt P30729).
T7 sequence (P30729 whole entry): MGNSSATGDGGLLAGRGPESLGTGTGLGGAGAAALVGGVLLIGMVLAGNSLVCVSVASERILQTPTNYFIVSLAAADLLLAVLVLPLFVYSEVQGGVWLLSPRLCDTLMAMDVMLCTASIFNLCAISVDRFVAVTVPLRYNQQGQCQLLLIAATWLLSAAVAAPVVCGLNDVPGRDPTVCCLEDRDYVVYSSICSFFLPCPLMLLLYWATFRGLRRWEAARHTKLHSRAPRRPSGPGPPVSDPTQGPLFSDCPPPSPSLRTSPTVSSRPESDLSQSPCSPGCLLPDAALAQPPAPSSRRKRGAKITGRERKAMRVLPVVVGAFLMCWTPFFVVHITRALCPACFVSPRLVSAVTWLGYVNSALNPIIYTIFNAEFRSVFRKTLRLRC
The experiment in a line: Binding affinity to rat dopamine D4 receptor.

A further assay addresses Histamine H3 receptor (Cavia porcellus, UniProt Q9JI35). Description: Binding affinity to guinea pig histamine H3 receptor.
The target in assay [14] is T1, 5-hydroxytryptamine receptor 4. Description: Antagonist activity at 5HT4 receptor expressed in HEK293/L9 cells by cAMP assay. It is filed as functional, cell-based.

Structures are written as SMILES. The source made the active and inactive calls. The rule behind the calls is not given here.

Chain of Histamine H3 receptor (Q9JI35 whole entry): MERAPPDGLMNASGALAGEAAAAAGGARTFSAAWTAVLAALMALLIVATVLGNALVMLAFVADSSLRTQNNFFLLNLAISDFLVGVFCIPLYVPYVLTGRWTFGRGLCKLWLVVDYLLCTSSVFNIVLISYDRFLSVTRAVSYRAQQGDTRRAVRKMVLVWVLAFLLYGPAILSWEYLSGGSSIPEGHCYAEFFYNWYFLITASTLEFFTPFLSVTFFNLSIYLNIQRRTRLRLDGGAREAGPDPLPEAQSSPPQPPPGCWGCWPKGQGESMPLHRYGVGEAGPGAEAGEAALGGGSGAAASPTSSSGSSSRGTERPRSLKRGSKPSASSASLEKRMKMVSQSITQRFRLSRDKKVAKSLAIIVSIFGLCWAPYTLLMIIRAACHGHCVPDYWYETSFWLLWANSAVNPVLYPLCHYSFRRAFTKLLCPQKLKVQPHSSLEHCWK
Chain of Sigma non-opioid intracellular receptor 1 (Q9R0C9 whole entry): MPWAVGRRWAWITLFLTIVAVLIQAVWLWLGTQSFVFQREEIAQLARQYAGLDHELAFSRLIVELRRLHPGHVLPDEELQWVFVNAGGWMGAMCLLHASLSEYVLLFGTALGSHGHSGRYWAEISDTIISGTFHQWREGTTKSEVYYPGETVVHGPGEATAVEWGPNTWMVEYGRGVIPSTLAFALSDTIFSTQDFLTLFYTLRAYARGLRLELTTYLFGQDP
Chain of D(2) dopamine receptor (P61169 whole entry): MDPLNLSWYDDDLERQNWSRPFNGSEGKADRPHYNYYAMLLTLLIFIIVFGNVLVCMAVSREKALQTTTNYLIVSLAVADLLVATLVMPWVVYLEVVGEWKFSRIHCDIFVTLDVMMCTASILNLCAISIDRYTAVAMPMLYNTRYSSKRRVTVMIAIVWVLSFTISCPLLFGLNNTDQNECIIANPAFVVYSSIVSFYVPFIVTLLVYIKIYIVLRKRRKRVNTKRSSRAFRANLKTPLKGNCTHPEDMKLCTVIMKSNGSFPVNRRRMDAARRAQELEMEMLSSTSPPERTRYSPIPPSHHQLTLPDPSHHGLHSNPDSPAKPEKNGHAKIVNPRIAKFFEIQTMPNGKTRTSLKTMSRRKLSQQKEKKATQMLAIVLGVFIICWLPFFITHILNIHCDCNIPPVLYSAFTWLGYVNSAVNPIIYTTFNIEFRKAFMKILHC

With `CCCCN1CCC(COC(=O)c2cc([N+](=O)[O-])c(N)c3c2OCCO3)CC1`, the Ki in [1] was determined as 0.0078 µM.
Still for that read-out and setting: then `CCCCN1CCC(CNC(=O)c2ccc(N)c(OC)c2)CC1`, with 8.66 µM.
Consider `CCCCN1CCC(COC(=O)c2cc(C#N)c(N)c3c2OCCO3)CC1`, for which the Ki in [2] stood at 0.00045 µM; in [1] it was 0.033 µM.
Regarding `CCCCN1CCC(COC(=O)c2cc(F)c(N)c3c2OCCO3)CC1`, the Ki in assay [2] came out at 0.000334 µM; in assay [1] it was 0.0021 µM; in assay [5], 2.86 µM; in [6] it was 0.168 µM; in assay [7], 8.36 µM; in assay [8] it was 0.0876 µM. The Ki was 9.08 µM in [9]; 0.773 µM in assay [10]; 0.593 µM in assay [11]; 0.055 µM in assay [12]; 0.0129 µM in assay [13]; 0.615 µM on D(2) dopamine receptor. Moreover, the Ki on D(3) dopamine receptor was 1.01 µM; at D(4) dopamine receptor it was 0.316 µM; at Histamine H3 receptor it was 5.04 µM. The Efficacy entry in assay [3] is “Active”. The compound also showed a half-maximal effective concentration (EC50) in assay [4] of 0.00589 µM.
On to `CCCCN1CCC(COC(=O)c2ccc(N)c(OCF)c2)CC1`, for which the inhibitory constant (Ki) in [2] stood at 0.000334 µM; in [1], 0.017 µM.
`CCCCN1CCC(COC(=O)c2cc(C#N)c(NC)c3c2OCCO3)CC1`: the Ki in assay [1] worked out at 0.037 µM. Also, the Efficacy result in [3] is “Active”. In assay [4], this compound gave an EC50 of 0.0158 µM.
For `CCCCN1CCC(COC(=O)c2cc(Br)c(NC)c3c2OCCO3)CC1`, the inhibition constant Ki in assay [1] amounted to 0.0045 µM. In addition, the Efficacy entry in assay [3] was “Active”. The same compound showed an EC50 in [4] of 0.01 µM.
In the same order, the values of `CCCCN1CCC(COC(=O)c2ccc(NC)c3c2OCCO3)CC1` are 0.0091 µM, “Active” and 0.00891 µM.
Turning to `CCCCN1CCC(COC(=O)c2cc(I)c(N)c3c2OCCO3)CC1`, the Ki in assay [2] was 0.0002 µM.
For `CCCCN1CCC(COC(=O)c2ccc(N)c(OCCF)c2)CC1`, the values for the inhibitory constant (Ki) in [2] and in assay [1] were 0.000215 µM and 0.011 µM, respectively.
On to `CCCCCN1CCC(COC(=O)c2ccc(N)c(OC)c2)CC1`, for which the inhibition constant (Ki) in [1] worked out at 0.012 µM.
`CCCCN1CCC(COC(=O)c2cc(I)c(NC)c3c2OCCO3)CC1`: the Ki in assay [1] came to 0.0074 µM. For the same compound, in [3], the Efficacy result was “Active”. For the same compound, in assay [4], the half-maximal effective concentration (EC50) is 0.02 µM.
As for `CCCN1CCC(COC(=O)c2ccc(N)c(OC)c2)CC1`, the Ki in [2] was 0.000901 µM; in [1], 0.017 µM.
Consider `CCCCN1CCC(COC(=O)c2ccc(N)c3c2OCCO3)CC1`, for which the inhibitory constant (Ki) in assay [1] worked out at 0.0014 µM. The Efficacy result in assay [14] is “Active”.
In the same order, the values of `CCCCN1CCC(COC(=O)c2cc(C)c(N)c3c2OCCO3)CC1` are 0.0063 µM and “Active”.
